Square brackets hold non-standard residues; d marks the D form. Peptide text beside a SMILES is read from it. * marks the point of attachment. X1 = C=CCOC(=O)[C@]12CC[C@@H](C(=C)C)[C@@H]1[C@H]1CC[C@@H]3[C@@]4(C)CC[C@H](OC(=O)CCc5cn(CC(=O)*)nn5)C(C)(C)[C@@H]4CC[C@@]3(C)[C@]1(C)CC2; X9 = C=CCOC(=O)[C@]12CC[C@@H](C)[C@H](C)[C@H]1C1=CC[C@@H]3[C@@]4(C)CC[C@H](OC(=O)CCc5cn(CC(=O)*)nn5)C(C)(C)[C@@H]4CC[C@@]3(C)[C@]1(C)CC2; X3 = C=C(C)[C@@H]1CC[C@]2(C(=O)O)CC[C@]3(C)[C@H](CC[C@@H]4[C@@]5(C)CC[C@H](OC(=O)CCc6cn(CC(=O)*)nn6)C(C)(C)[C@@H]5CC[C@]43C)[C@@H]12; X5 = C=C(C)[C@@H]1CC[C@]2(C(=O)OCc3cn(CC(=O)*)nn3)CC[C@]3(C)[C@H](CC[C@@H]4[C@@]5(C)CC[C@H](OC(C)=O)C(C)(C)[C@@H]5CC[C@]43C)[C@@H]12; X4 = C=C(C)[C@@H]1CC[C@]2(C(=O)OCc3cn(CC(=O)*)nn3)CC[C@]3(C)[C@H](CC[C@@H]4[C@@]5(C)CC[C@H](O)C(C)(C)[C@@H]5CC[C@]43C)[C@@H]12; βAla = NCCC(=O)O
Columns and labels:
[1] = system: Human immunodeficiency virus 1; experiment: Antiviral activity against HIV1 3B infected in human MT2 cells assessed as inhibition of viral p24 antigen production by ELISA; format: functional, organism-based; details: Human immunodeficiency virus 1, 3B
Outline: (§1)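 MT-2 cells (1 × 10⁴) infected with 100 TCID₅₀ virus with or without peptides at graded concentrations. Culture supernatants collected on day 4 postinfection; p24 antigen quantified by ELISA. Percent inhibition and EC₅₀ calculated; tested in triplicate, mean ± standard deviation.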

[2] = Cytotoxicity against human MT2 cells after 4 days by XTT assay; format: cell-based
Outline: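 MT-2 cells (5 × 10⁵/mL) mixed with equal volumes of graded conjugate concentrations and held at 37 °C for 4 days. XTT (1 mg/mL) with 0.02 μM phenazine methosulfate added for 4 h, then A450 read. CC50 calculated from the dose–response.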

[3] = system: Human immunodeficiency virus 1; experiment: Antiviral activity against HIV1 BaL infected in human […] cells assessed as inhibition of viral replication; format: functional, organism-based; details: Human immunodeficiency virus 1, BaL; outline: as §1
[4] = Selectivity index, ratio of CC50 for human MT2 cells to EC50 for HIV1 3B infected in human MT2 cells; format: toxicity, cell-based; details: read-out: Ratio CC50/EC50

Structure (SMILES)	EC50 [1]	CC50 at 96 h [2]	EC50 [3]	selectivity ratio [4]
C=C(C)[C@@H]1CC[C@]2(C(=O)O)CC[C@]3(C)[C@H](CC[C@@H]4[C@@]5(C)CC[C@H](OC(=O)CCc6cn(CC(=O)NCCCC[C@H](NC(=O)CCNC(=O)[C@H](CC(C)C)NC(=O)[C@H](CC(C)C)NC(=O)[C@H](CCC(=O)O)NC(=O)[C@H](CCC(N)=O)NC(=O)[C@H](CCC(=O)O)NC(=O)[C@H](CC(N)=O)NC(=O)[C@H](CCCCN)NC(=O)[C@H](CCC(=O)O)NC(=O)[C@H](CCC(N)=O)NC(=O)[C@H](CCC(N)=O)NC(=O)[C@H](CC(N)=O)NC(=O)[C@H](CCC(N)=O)NC(=O)[C@H](CO)NC(=O)[C@H](CCC(=O)O)NC(=O)[C@H](CCC(=O)O)NC(=O)[C@@H](NC(=O)[C@H](CC(C)C)NC(=O)[C@H](CO)NC(=O)[C@H](Cc7cnc[nH]7)NC(=O)[C@@H](NC(=O)[C@H](CC(C)C)NC(=O)[C@H](CO)NC(=O)[C@@H](NC(=O)[C@H](Cc7ccc(O)cc7)NC(=O)[C@H](CC(N)=O)NC(=O)[C@H](CC(N)=O)NC(C)=O)[C@@H](C)O)[C@@H](C)CC)[C@@H](C)CC)C(N)=O)nn6)C(C)(C)[C@@H]5CC[C@]43C)[C@@H]12 (Ac-NNYTSLIHSLIEESQNQQEKNEQELL[βAla]K(X3)-NH2)	61.6 nM	> 25000 nM	83.1 nM	> 406
C=C(C)[C@@H]1CC[C@]2(C(=O)OCc3cn(CC(=O)NCCCC[C@H](NC(=O)CCNC(=O)[C@H](CC(C)C)NC(=O)[C@H](CC(C)C)NC(=O)[C@H](CCC(=O)O)NC(=O)[C@H](CCC(N)=O)NC(=O)[C@H](CCC(=O)O)NC(=O)[C@H](CC(N)=O)NC(=O)[C@H](CCCCN)NC(=O)[C@H](CCC(=O)O)NC(=O)[C@H](CCC(N)=O)NC(=O)[C@H](CCC(N)=O)NC(=O)[C@H](CC(N)=O)NC(=O)[C@H](CCC(N)=O)NC(=O)[C@H](CO)NC(=O)[C@H](CCC(=O)O)NC(=O)[C@H](CCC(=O)O)NC(=O)[C@@H](NC(=O)[C@H](CC(C)C)NC(=O)[C@H](CO)NC(=O)[C@H](Cc4cnc[nH]4)NC(=O)[C@@H](NC(=O)[C@H](CC(C)C)NC(=O)[C@H](CO)NC(=O)[C@@H](NC(=O)[C@H](Cc4ccc(O)cc4)NC(=O)[C@H](CC(N)=O)NC(=O)[C@H](CC(N)=O)NC(C)=O)[C@@H](C)O)[C@@H](C)CC)[C@@H](C)CC)C(N)=O)nn3)CC[C@]3(C)[C@H](CC[C@@H]4[C@@]5(C)CC[C@H](O)C(C)(C)[C@@H]5CC[C@]43C)[C@@H]12 (Ac-NNYTSLIHSLIEESQNQQEKNEQELL[βAla]K(X4)-NH2)	154 nM	> 25000 nM	135 nM	> 50
C=C(C)[C@@H]1CC[C@]2(C(=O)OCc3cn(CC(=O)NCCCC[C@H](NC(=O)CCNC(=O)[C@H](CC(C)C)NC(=O)[C@H](CC(C)C)NC(=O)[C@H](CCC(=O)O)NC(=O)[C@H](CCC(N)=O)NC(=O)[C@H](CCC(=O)O)NC(=O)[C@H](CC(N)=O)NC(=O)[C@H](CCCCN)NC(=O)[C@H](CCC(=O)O)NC(=O)[C@H](CCC(N)=O)NC(=O)[C@H](CCC(N)=O)NC(=O)[C@H](CC(N)=O)NC(=O)[C@H](CCC(N)=O)NC(=O)[C@H](CO)NC(=O)[C@H](CCC(=O)O)NC(=O)[C@H](CCC(=O)O)NC(=O)[C@@H](NC(=O)[C@H](CC(C)C)NC(=O)[C@H](CO)NC(=O)[C@H](Cc4cnc[nH]4)NC(=O)[C@@H](NC(=O)[C@H](CC(C)C)NC(=O)[C@H](CO)NC(=O)[C@@H](NC(=O)[C@H](Cc4ccc(O)cc4)NC(=O)[C@H](CC(N)=O)NC(=O)[C@H](CC(N)=O)NC(C)=O)[C@@H](C)O)[C@@H](C)CC)[C@@H](C)CC)C(N)=O)nn3)CC[C@]3(C)[C@H](CC[C@@H]4[C@@]5(C)CC[C@H](OC(C)=O)C(C)(C)[C@@H]5CC[C@]43C)[C@@H]12 (Ac-NNYTSLIHSLIEESQNQQEKNEQELL[βAla]K(X5)-NH2)	41.4 nM	> 25000 nM	20.8 nM	> 603
C=CCOC(=O)[C@]12CC[C@@H](C)[C@H](C)[C@H]1C1=CC[C@@H]3[C@@]4(C)CC[C@H](OC(=O)CCc5cn(CC(=O)NCCCC[C@H](NC(=O)CCNC(=O)[C@H](CC(C)C)NC(=O)[C@H](CC(C)C)NC(=O)[C@H](CCC(=O)O)NC(=O)[C@H](CCC(N)=O)NC(=O)[C@H](CCC(=O)O)NC(=O)[C@H](CC(N)=O)NC(=O)[C@H](CCCCN)NC(=O)[C@H](CCC(=O)O)NC(=O)[C@H](CCC(N)=O)NC(=O)[C@H](CCC(N)=O)NC(=O)[C@H](CC(N)=O)NC(=O)[C@H](CCC(N)=O)NC(=O)[C@H](CO)NC(=O)[C@H](CCC(=O)O)NC(=O)[C@H](CCC(=O)O)NC(=O)[C@@H](NC(=O)[C@H](CC(C)C)NC(=O)[C@H](CO)NC(=O)[C@H](Cc6cnc[nH]6)NC(=O)[C@@H](NC(=O)[C@H](CC(C)C)NC(=O)[C@H](CO)NC(=O)[C@@H](NC(=O)[C@H](Cc6ccc(O)cc6)NC(=O)[C@H](CC(N)=O)NC(=O)[C@H](CC(N)=O)NC(C)=O)[C@@H](C)O)[C@@H](C)CC)[C@@H](C)CC)C(N)=O)nn5)C(C)(C)[C@@H]4CC[C@@]3(C)[C@]1(C)CC2 (Ac-NNYTSLIHSLIEESQNQQEKNEQELL[βAla]K(X9)-NH2)	2.18 nM	7920 nM	2.51 nM	3630
C=CCOC(=O)[C@]12CC[C@@H](C(=C)C)[C@@H]1[C@H]1CC[C@@H]3[C@@]4(C)CC[C@H](OC(=O)CCc5cn(CC(=O)NCCC(=O)N[C@@H](CC(N)=O)C(=O)N[C@@H](CC(N)=O)C(=O)N[C@@H](Cc6ccc(O)cc6)C(=O)N[C@H](C(=O)N[C@@H](CO)C(=O)N[C@@H](CC(C)C)C(=O)N[C@H](C(=O)N[C@@H](Cc6cnc[nH]6)C(=O)N[C@@H](CO)C(=O)N[C@@H](CC(C)C)C(=O)N[C@H](C(=O)N[C@@H](CCC(=O)O)C(=O)N[C@@H](CCC(=O)O)C(=O)N[C@@H](CO)C(=O)N[C@@H](CCC(N)=O)C(=O)N[C@@H](CC(N)=O)C(=O)N[C@@H](CCC(N)=O)C(=O)N[C@@H](CCC(N)=O)C(=O)N[C@@H](CCC(=O)O)C(=O)N[C@@H](CCCCN)C(=O)N[C@@H](CC(N)=O)C(=O)N[C@@H](CCC(=O)O)C(=O)N[C@@H](CCC(N)=O)C(=O)N[C@@H](CCC(=O)O)C(=O)N[C@@H](CC(C)C)C(=O)N[C@@H](CC(C)C)C(N)=O)[C@@H](C)CC)[C@@H](C)CC)[C@@H](C)O)nn5)C(C)(C)[C@@H]4CC[C@@]3(C)[C@]1(C)CC2 ({X1-βAla}-NNYTSLIHSLIEESQNQQEKNEQELL-NH2)	242 nM	> 25000 nM	519 nM	> 103
C=C(C)[C@@H]1CC[C@]2(C(=O)OCc3cn(CC(=O)NCCC(=O)N[C@@H](CC(N)=O)C(=O)N[C@@H](CC(N)=O)C(=O)N[C@@H](Cc4ccc(O)cc4)C(=O)N[C@H](C(=O)N[C@@H](CO)C(=O)N[C@@H](CC(C)C)C(=O)N[C@H](C(=O)N[C@@H](Cc4cnc[nH]4)C(=O)N[C@@H](CO)C(=O)N[C@@H](CC(C)C)C(=O)N[C@H](C(=O)N[C@@H](CCC(=O)O)C(=O)N[C@@H](CCC(=O)O)C(=O)N[C@@H](CO)C(=O)N[C@@H](CCC(N)=O)C(=O)N[C@@H](CC(N)=O)C(=O)N[C@@H](CCC(N)=O)C(=O)N[C@@H](CCC(N)=O)C(=O)N[C@@H](CCC(=O)O)C(=O)N[C@@H](CCCCN)C(=O)N[C@@H](CC(N)=O)C(=O)N[C@@H](CCC(=O)O)C(=O)N[C@@H](CCC(N)=O)C(=O)N[C@@H](CCC(=O)O)C(=O)N[C@@H](CC(C)C)C(=O)N[C@@H](CC(C)C)C(N)=O)[C@@H](C)CC)[C@@H](C)CC)[C@@H](C)O)nn3)CC[C@]3(C)[C@H](CC[C@@H]4[C@@]5(C)CC[C@H](O)C(C)(C)[C@@H]5CC[C@]43C)[C@@H]12 ({X4-βAla}-NNYTSLIHSLIEESQNQQEKNEQELL-NH2)	475 nM	> 25000 nM	456 nM	> 52
C=C(C)[C@@H]1CC[C@]2(C(=O)OCc3cn(CC(=O)NCCC(=O)N[C@@H](CC(N)=O)C(=O)N[C@@H](CC(N)=O)C(=O)N[C@@H](Cc4ccc(O)cc4)C(=O)N[C@H](C(=O)N[C@@H](CO)C(=O)N[C@@H](CC(C)C)C(=O)N[C@H](C(=O)N[C@@H](Cc4cnc[nH]4)C(=O)N[C@@H](CO)C(=O)N[C@@H](CC(C)C)C(=O)N[C@H](C(=O)N[C@@H](CCC(=O)O)C(=O)N[C@@H](CCC(=O)O)C(=O)N[C@@H](CO)C(=O)N[C@@H](CCC(N)=O)C(=O)N[C@@H](CC(N)=O)C(=O)N[C@@H](CCC(N)=O)C(=O)N[C@@H](CCC(N)=O)C(=O)N[C@@H](CCC(=O)O)C(=O)N[C@@H](CCCCN)C(=O)N[C@@H](CC(N)=O)C(=O)N[C@@H](CCC(=O)O)C(=O)N[C@@H](CCC(N)=O)C(=O)N[C@@H](CCC(=O)O)C(=O)N[C@@H](CC(C)C)C(=O)N[C@@H](CC(C)C)C(N)=O)[C@@H](C)CC)[C@@H](C)CC)[C@@H](C)O)nn3)CC[C@]3(C)[C@H](CC[C@@H]4[C@@]5(C)CC[C@H](OC(C)=O)C(C)(C)[C@@H]5CC[C@]43C)[C@@H]12 ({X5-βAla}-NNYTSLIHSLIEESQNQQEKNEQELL-NH2)	501 nM	> 25000 nM	99 nM	> 52

From ChEMBL document CHEMBL3351900, “Conjugation of a nonspecific antiviral sapogenin with a specific HIV fusion inhibitor: a promising strategy for discovering new antiviral therapeutics” (J Med Chem, 2014)
